Data set [1] relates to scavenger receptors in the liver. The conditions noted are these: read-out: IC50, inhibition of 125I-DNA nanoparticle uptake by the liver; previously reported; cited from earlier work.
The nature of data set [2]: Micelle formation of PEG-peptides without albumin. In kind it is physicochemical. To be noted: dynamic light scattering, 1–40 nmol in 1 ml 150 mM sodium chloride; for micelle formation (in words): 50 mM sodium phosphate pH 7.4; for critical-micelle-concentration: 50 mM sodium phosphate pH 7.4, no albumin. Summed up:
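Particle size of the PEG-peptide was measured by dynamic light scattering at increasing amounts (1–40 nmol in 1 ml buffer) to locate the critical micelle concentration. Sizes are the mean and standard error of ten measurements, after deconvolution by intensity-averaged multimodal distribution.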

The test system of data set [3] is scavenger receptors in the liver. The conditions noted are these: for percent of dose captured by the liver: mouse, in vivo, iv.

“Also recorded” adds a separate entry of the source. Read-outs that look alike come from different tables or passages of the source.

“(Acr-Lys4)3-Acr-Lys-Cys-PEG5kDa [compound 27]”: the IC50 in data set [1] was 8 µM.

For the substance “PEG2kDa-Cys-Tyr-(Leu-Lys4)3-Leu-Lys [compound 33]”, the “micelle formation (in words)” value in data set [2] is “avoided micelle formation”. In addition, in data set [3] (33 compared with 32, saturation of liver uptake), the “increase in potency (IC50) on decreasing PEG from 5 to 2 kDa” value was determined as 6 fold.

As for “PEG5kDa-Cys-Tyr-(Leu-Arg)8 [compound 38]”, in data set [2], the “micelle formation (in words)” value was “formed micelles” and the critical-micelle-concentration lay within 2 to 5 µM. Also, the “percent of dose captured by the liver” value in data set [3] came to 45%.

For the substance “PEG5kDa-Cys-Tyr-(Leu-Lys4)3-Leu-Lys [compound 32]”, the “micelle formation (in words)” value in data set [2] was “avoided micelle formation”. For the substance “PEG5kDa-Cys-Tyr-(Leu-Lys)4 [compound 37]”, in data set [2], the “micelle formation (in words)” value is “formed micelles” and the critical-micelle-concentration was in the range of 2 to 5 µM. The corresponding values for “PEG5kDa-Cys-Tyr-(Leu-Lys)6 [compound 36]” are “formed micelles” and 2 to 5 µM. The corresponding values for “PEG5kDa-Cys-Tyr-(Leu-Lys)8 [compound 35]” are “formed micelles” and 2 to 5 µM. As for “PEG5kDa-Cys-Tyr-(Lys)4-Leu-Lys4-Leu4 [compound 39]”, in data set [2], the “micelle formation (in words)” value is “produced measurable micelles; also recorded: formed micelles” and the critical-micelle-concentration was 2 to 5 µM. Take “PEG5kDa-Cys-Tyr-(Trp-Lys3)4 [compound 31]”: the “micelle formation (in words)” value in data set [2] is “avoided the formation of detectable micelles”. “PEG5kDa-Cys-Tyr-Leu4-(Leu-Lys)4-Lys4 [compound 40]”: in data set [2], the “micelle formation (in words)” value was “produced measurable micelles; also recorded: formed micelles” and the critical-micelle-concentration lay within 2 to 5 µM. Regarding PEG5kDa-Cys-Tyr-Lys25 [compound 26], in data set [3], the “percent of dose captured by the liver” value stood at 5%. Same read-out and setting: the result for PEG10kDa-Cys-Tyr-Lys25 [compound 25] reads 5%; that for PEG20kDa-Cys-Tyr-Lys25 [compound 24], 28%. Turning to PEG30kDa-Cys-Tyr-Lys10 [compound 20], the IC50 in data set [3] (read-out: apparent IC50, saturation of liver uptake, 125I-PEG-peptide i.v. tail vein, 1–80 nmol, triplicate mice, liver at 5 min, assuming 2-mL blood volume) turned out to be 1500 µM. With “Tyr-(Phe-Lys4)3Phe-Lys-Cys-PEG5kDa [compound 30]”, the “micelle formation (in words)” value in data set [2] is recorded as “avoided the formation of detectable micelles”.

Values taken from article PMC6413502 (Molecular pharmaceutics, 2018).
